# Data from ChEMBL document CHEMBL4190234, “Design, synthesis and anticancer activity of new monastrol analogues bearing 1,3,4-oxadiazole moiety” (Eur J Med Chem, 2017).
# Key:
# [1] = test system: SR; assay: Growth inhibition of human SR cells at 10 uM incubated for 48 hrs by sulforhodamine B assay relative to control; assay type: functional; settings: read-out: GI
# Method in brief: (§1)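 NCI single-dose screen: cells grown in RPMI 1640 with 5% FBS and 2 mM L-glutamine, plated at 5,000–40,000 cells/well and preincubated 24 h at 37 °C, 5% CO2. Compounds taken from DMSO stock and tested at final 10 µM for 48 h. Cells fixed with TCA, stained with 0.4% SRB, absorbance read at 515 nm. Percentage growth calculated against untreated controls; controls held DMSO at the same dilution.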
# [2] = test system: BT-549; assay: Growth inhibition of human BT549 cells at 10 uM incubated for 48 hrs by sulforhodamine B assay relative to control; assay type: functional; settings: BT-549, 48 h, read-out: GI
# Method in brief: (§2)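 Single-dose screen at 10 μM final: cells in RPMI 1640, 5% FBS, 2 mM L-glutamine, plated 5,000–40,000/well, preincubated 24 h at 37°C, 5% CO2; drug 48 h; adherent cells fixed with 10% TCA, suspension cells with 16% TCA; SRB stain, absorbance 515 nm; percentage growth versus untreated control, with time-zero plates.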
# [3] = test system: OVCAR-8; assay: Growth inhibition of human OVCAR8 cells at 10 uM incubated for 48 hrs by sulforhodamine B assay relative to control; assay type: functional; settings: OVCAR-8, 48 h, read-out: GI; method in brief: as §2
# [4] = test system: NCI/ADR-RES; assay: Growth inhibition of human NCI/ADR-RES cells at 10 uM incubated for 48 hrs by sulforhodamine B assay relative to control; assay type: functional; settings: read-out: GI; method in brief: as §2
# [5] = test system: T47D; assay: Growth inhibition of human T47D cells at 10 uM incubated for 48 hrs by sulforhodamine B assay relative to control; assay type: functional; settings: read-out: GI; method in brief: as §1
# [6] = test system: SW-620; assay: Growth inhibition of human SW620 cells at 10 uM incubated for 48 hrs by sulforhodamine B assay relative to control; assay type: functional; settings: SW-620, 48 h, read-out: GI; method in brief: as §1
# [7] = test system: MDA-MB-468; assay: Growth inhibition of human MDA-MB-468 cells at 10 uM incubated for 48 hrs by sulforhodamine B assay relative to control; assay type: functional; settings: MDA-MB-468, 48 h, read-out: GI; method in brief: as §2
# [8] = test system: NCI-H23; assay: Growth inhibition of human NCI-H23 cells at 10 uM incubated for 48 hrs by sulforhodamine B assay relative to control; assay type: functional; settings: NCI-H23, 48 h, read-out: GI; method in brief: as §2
# [9] = test system: SF-539; assay: Growth inhibition of human SF539 cells at 10 uM incubated for 48 hrs by sulforhodamine B assay relative to control; assay type: functional; settings: SF-539, 48 h, read-out: GI; method in brief: as §1
# [10] = test system: NCI-H226; assay: Growth inhibition of human NCI-H226 cells at 10 uM incubated for 48 hrs by sulforhodamine B assay relative to control; assay type: functional; settings: NCI-H226, 48 h, read-out: GI; method in brief: as §2
# [11] = test system: PC-3; assay: Growth inhibition of human PC3 cells at 10 uM incubated for 48 hrs by sulforhodamine B assay relative to control; assay type: functional; settings: PC-3, 48 h, read-out: GI; method in brief: as §2
# [12] = test system: SK-OV-3; assay: Growth inhibition of human SKOV3 cells at 10 uM incubated for 48 hrs by sulforhodamine B assay relative to control; assay type: functional; settings: SK-OV-3, 48 h, read-out: GI; method in brief: as §1
# [13] = test system: Malme-3M; assay: Growth inhibition of human MALME-3M cells at 10 uM incubated for 48 hrs by sulforhodamine B assay relative to control; assay type: functional; settings: read-out: GI; method in brief: as §2
# [14] = test system: SK-MEL-2; assay: Growth inhibition of human SK-MEL-2 cells at 10 uM incubated for 48 hrs by sulforhodamine B assay relative to control; assay type: functional; settings: SK-MEL-2, 48 h, read-out: GI; method in brief: as §1
# [15] = test system: SN12C; assay: Growth inhibition of human SN12C cells at 10 uM incubated for 48 hrs by sulforhodamine B assay relative to control; assay type: functional; settings: read-out: GI; method in brief: as §1
# [16] = test system: K562; assay: Growth inhibition of human K562 cells at 10 uM incubated for 48 hrs by sulforhodamine B assay relative to control; assay type: functional; settings: K562, 48 h, read-out: GI; method in brief: as §2
# [17] = test system: ACHN; assay: Growth inhibition of human ACHN cells at 10 uM incubated for 48 hrs by sulforhodamine B assay relative to control; assay type: functional; settings: read-out: GI; method in brief: as §2
# [18] = test system: OVCAR-3; assay: Growth inhibition of human OVCAR3 cells at 10 uM incubated for 48 hrs by sulforhodamine B assay relative to control; assay type: functional; settings: OVCAR-3, 48 h, read-out: GI; method in brief: as §2
# [19] = test system: HOP-62; assay: Growth inhibition of human HOP62 cells at 10 uM incubated for 48 hrs by sulforhodamine B assay relative to control; assay type: functional; settings: HOP-62, 48 h, read-out: GI; method in brief: as §2
# [20] = test system: SK-MEL-28; assay: Growth inhibition of human SK-MEL-28 cells at 10 uM incubated for 48 hrs by sulforhodamine B assay relative to control; assay type: functional; settings: SK-MEL-28, 48 h, read-out: GI; method in brief: as §1
# [21] = test system: SNB-19; assay: Growth inhibition of human SNB19 cells at 10 uM incubated for 48 hrs by sulforhodamine B assay relative to control; assay type: functional; settings: SNB-19, 48 h, read-out: GI; method in brief: as §1
# [22] = test system: CAKI-1; assay: Growth inhibition of human Caki1 cells at 10 uM incubated for 48 hrs by sulforhodamine B assay relative to control; assay type: functional; settings: CAKI-1, 48 h, read-out: GI; method in brief: as §2
# [23] = test system: DU-145; assay: Growth inhibition of human DU145 cells at 10 uM incubated for 48 hrs by sulforhodamine B assay relative to control; assay type: functional; settings: DU-145, 48 h, read-out: GI; method in brief: as §2
# [24] = test system: MDA-MB-231; assay: Growth inhibition of human MDA-MB-231 cells at 10 uM incubated for 48 hrs by sulforhodamine B assay relative to control; assay type: functional; settings: MDA-MB-231, 48 h, read-out: GI; method in brief: as §2
# [25] = test system: UACC-62; assay: Growth inhibition of human UACC62 cells at 10 uM incubated for 48 hrs by sulforhodamine B assay relative to control; assay type: functional; settings: UACC-62, 48 h, read-out: GI; method in brief: as §1
# [26] = test system: U-251; assay: Growth inhibition of human U251 cells at 10 uM incubated for 48 hrs by sulforhodamine B assay relative to control; assay type: functional; settings: U-251, 48 h, read-out: GI; method in brief: as §1
# [27] = test system: UACC-257; assay: Growth inhibition of human UACC257 cells at 10 uM incubated for 48 hrs by sulforhodamine B assay relative to control; assay type: functional; settings: UACC-257, 48 h, read-out: GI; method in brief: as §1
# [28] = test system: EKVX; assay: Growth inhibition of human EKVX cells at 10 uM incubated for 48 hrs by sulforhodamine B assay relative to control; assay type: functional; settings: read-out: GI; method in brief: as §2
# [29] = test system: HL-60(TB); assay: Growth inhibition of human HL-60(TB) cells incubated for 24 hrs by MTT assay; assay type: functional, cell-based; settings: HL-60, 24 h
# Method in brief: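 Cells at 1.2-1.8×10^4 cells/ml in DMEM with 10% FBS, 10 µg/ml insulin and 1% penicillin/streptomycin, plated overnight at 37°C. Serial 10-fold dilutions added to 0.01–100 µM final, medium as negative control, 24 h. MTT (5 mg/ml) added for 4 h, formazan dissolved in acid-isopropanol, A490 read. Eight separate experiments; percent viable cells used to derive IC50.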
# [30] = test system: A549; assay: Growth inhibition of human A549/ATCC cells at 10 uM incubated for 48 hrs by sulforhodamine B assay relative to control; assay type: functional; settings: A549, 48 h, read-out: GI; method in brief: as §2
# [31] = test system: RPMI-8226; assay: Growth inhibition of human RPMI8226 cells at 10 uM incubated for 48 hrs by sulforhodamine B assay relative to control; assay type: functional; settings: RPMI-8226, 48 h, read-out: GI; method in brief: as §2
smiles,measurement,setting,value
CCOC(=O)C1=C(C)NC(SCc2nnc(-c3ccc(Cl)cc3)o2)=NC1c1ccc(Br)cc1 (stereo unspecified),inhibition of growth at 10 µM,[1],61.2%
same,inhibition of growth at 10 µM,[2],20.2%
same,inhibition of growth at 10 µM,[3],27.3%
same,inhibition of growth at 10 µM,[4],32.5%
same,inhibition of growth at 10 µM,[5],52%
same,inhibition of growth at 10 µM,[6],< 10%
same,inhibition of growth at 10 µM,[7],41.8%
same,inhibition of growth at 10 µM,[8],24.3%
same,inhibition of growth at 10 µM,[9],11.3%
same,inhibition of growth at 10 µM,[10],21.1%
same,inhibition of growth at 10 µM,[11],51.2%
same,inhibition of growth at 10 µM,[12],18%
same,inhibition of growth at 10 µM,[13],16.9%
same,inhibition of growth at 10 µM,[14],< 10%
same,inhibition of growth at 10 µM,[15],< 10%
same,inhibition of growth at 10 µM,[16],39.3%
same,inhibition of growth at 10 µM,[17],30.3%
same,inhibition of growth at 10 µM,[18],22.5%
same,inhibition of growth at 10 µM,[19],13.1%
same,inhibition of growth at 10 µM,[20],18.7%
same,inhibition of growth at 10 µM,[21],28%
same,inhibition of growth at 10 µM,[22],32.8%
same,inhibition of growth at 10 µM,[23],15.7%
same,inhibition of growth at 10 µM,[24],40.2%
same,inhibition of growth at 10 µM,[25],44.7%
same,inhibition of growth at 10 µM,[26],34.3%
same,inhibition of growth at 10 µM,[27],27%
same,inhibition of growth at 10 µM,[28],28.7%
same,IC50,[29],143 nM
same,inhibition of growth at 10 µM,[30],37.6%
same,inhibition of growth at 10 µM,[31],61.6%
